Source: ChEMBL document CHEMBL6078676, “In Vitro and In Vivo Leishmanicidal Activity of Beauvericin” (J Nat Prod, 2024)
≈ marks a conversion by molar mass, not a printed value. Calls of active or inactive are those of the source. The rule behind the calls is not given here.

Experiments:
[1] = test system: Leishmania amazonensis; assay: Antileishmanial activity against Leishmania amazonensis IFLA/BR/67/PH8 amastigotes infected in mouse BMDM cells at 1.6 uM pre-infected in cells for 24 hrs followed by compound addition and measured after 48 hrs; format: functional, organism-based
Method in brief: (§1)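 BALB/c BMDM (4 × 10^5) on coverslips were infected with stationary-phase L. amazonensis promastigotes, MOI 5, for 24 h at 34 °C, 5% CO2. After a PBS wash, cells received fresh RPMI with 0.4–1.6 μM. Incubation ran 24 h, 48 h, or 24 + 24 h with fresh medium. Cells were MeOH-fixed and stained; ≥300 cells were counted for infection rate, amastigotes/100 macrophages, and their product, relative to untreated. Two independent assays in triplicate.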

[2] = test system: Leishmania braziliensis; assay: Antileishmanial activity against Leishmania braziliensis MHOM/BR/91/H3227 intracellular amastigotes infected in mouse BMDM cells assessed as reduction in infectivity index at 1.6 uM pre-infected in cells for 24 hrs followed by compound addition and measured after 48 hrs by cell imaging analysis; format: functional; parameters: scale not given: the % may be the effect or the level left
Method in brief: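 BMDM infected with stationary-phase L. braziliensis promastigotes, MOI 10, for 24 h at 34 °C, 5% CO2. After washing, cells were given 0.4–1.6 μM in fresh RPMI for 48 h. MeOH fixation and staining, then ≥300 host cells counted. Infectivity index (infection rate × amastigotes per 100 macrophages) expressed relative to untreated; two independent assays in triplicate.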

[3] = Selectivity index, ratio of CC50 for cytotoxicity against mouse L929 cells assessed as cell viability to EC50 for antitrypanosomal activity against Trypanosoma cruzi Y epimastigote assessed as parasite killing; format: toxicity, cell-based; details: read-out: Ratio CC50/EC50
Method in brief: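 Ratio of 24 h MTT CC50 in L929 fibroblasts to T. cruzi Y epimastigote EC50.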

[4] = Selectivity index, ratio of CC50 for cytotoxicity against mouse BMDM cells assessed as cell viability to EC50 for antileishmanial activity against Leishmania amazonensis IFLA/BR/67/PH8 intracellular amastigote; format: toxicity, cell-based; details: read-out: Ratio CC50/EC50
Method in brief: (§2)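 Ratio of 24 h MTT CC50 in BALB/c BMDM to Leishmania EC50.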

[5] = test system: Leishmania amazonensis; assay: Antileishmanial activity against Leishmania amazonensis IFLA/BR/67/PH8 amastigotes infected in mouse BMDM cells assessed as inhibition of parasite growth upto 1.6 uM pre-infected in cells for 24 hrs followed by compound addition and measured after 48 hrs by cell imaging analysis; format: functional, organism-based; method in brief: as §1
[6] = test system: Leishmania amazonensis; assay: Antileishmanial activity against Leishmania amazonensis IFLA/BR/67/PH8 amastigotes infected in female BALB/c mouse assessed as reduction in mean lesion at 5 mg/kg, topically administered for 32 days and measured after 8 to 13 week; details: route topical, time 8-13 weeks
[7] = Selectivity index, ratio of CC50 for cytotoxicity against mouse BMDM cells assessed as cell viability to EC50 for antileishmanial activity against Leishmania amazonensis IFLA/BR/67/PH8 promastigote assessed as parasite killing; format: toxicity, cell-based; details: read-out: Ratio CC50/EC50; method in brief: as §2
[8] = test system: Leishmania amazonensis; assay: Induction of membrane morphological changes in Leishmania amazonensis IFLA/BR/1967/PH8 promastigote upto 1.2 uM incubated for 24 hrs by optical microscopic analysis; format: functional, organism-based
[9] = test system: Leishmania amazonensis; assay: Antileishmanial activity against Leishmania amazonensis IFLA/BR/67/PH8 promastigote assessed as parasite killing incubated for 24 hrs; format: functional, organism-based; details: IFLA/BR/67/PH8, 24 h
Method in brief: (§3)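 Axenic parasites (5 × 10^6/well) were exposed for 24 h to increasing concentrations of compound dissolved in DMSO. MTT (5 mg/mL) was added for 3 h and the reaction stopped with 20% SDS. Formazan was read at 600 nm against a 650 nm reference to give EC50. Leishmania grew in supplemented M199 pH 7.4 at 25 °C; T. cruzi Y epimastigotes grew in LIT with 10% FBS at 28 °C.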

[10] = test system: Leishmania braziliensis; assay: Induction of membrane morphological changes in Leishmania braziliensis MHOM/BR/91/H3227 assessed as appearance of leaf-like promastigotes at 1.2 to 9.6 uM incubated for 24 hrs by optical microscopic analysis; format: functional, organism-based; details: dose 1.2-9.6 µM
[11] = test system: Leishmania amazonensis; assay: Antileishmanial activity against Leishmania amazonensis IFLA/BR/67/PH8 amastigotes infected in mouse BMDM cells assessed as reduction in infectivity index at 1.6 uM pre-infected in cells for 24 hrs followed by compound addition and measured after 48 hrs; format: functional; parameters: scale not given: the % may be the effect or the level left; method in brief: as §1
[12] = test system: Cell membrane; assay: Induction of cell membrane permeabilization in Leishmania amazonensis IFLA/BR/67/PH8 promastigotes incubated for 24 hrs; format: subcellular
Method in brief: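 Promastigotes were incubated 24 h with 1.0 μM. Membrane permeability was measured by ethidium bromide fluorescence against untreated cells.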

[13] = Selectivity index, ratio of CC50 for cytotoxicity against mouse BMDM cells assessed as cell viability to EC50 for antileishmanial activity against Leishmania braziliensis MHOM/BR/91/H3227 promastigote assessed as parasite killing; format: toxicity, cell-based; details: read-out: Ratio CC50/EC50; method in brief: as §2
[14] = test system: Leishmania amazonensis; assay: Antileishmanial activity against Leishmania amazonensis IFLA/BR/67/PH8 amastigotes infected in female BALB/c mouse assessed as total ulcerated area by measuring delay in ulcer progression at 5 mg/kg, topically administered for 32 days and measured after 8 to 13 week; details: route topical, time 8-13 weeks
[15] = test system: Leishmania amazonensis; assay: Induction of membrane morphological changes in Leishmania amazonensis IFLA/BR/67/PH8 promastigote assessed as shortening of cell body at 2.4 to 9.6 uM incubated for 24 hrs by optical microscopic analysis; format: functional, organism-based; details: dose 2.4-9.6 µM
[16] = Selectivity index, ratio of CC50 for cytotoxicity against mouse BMDM cells assessed as cell viability to EC50 for antileishmanial activity against Leishmania braziliensis MHOM/BR/91/H3227 intracellular amastigote assessed as parasite killing; format: toxicity, cell-based; details: read-out: Ratio CC50/EC50; method in brief: as §2
[17] = test system: Leishmania braziliensis; assay: Antileishmanial activity against Leishmania braziliensis MHOM/BR/91/H3227 intracellular amastigote assessed as parasite killing incubated for 24 hrs; format: functional, organism-based; details: MHOM/BR/91/H3227, 24 h
[18] = Cytotoxicity against mouse L929 cells assessed as cell viability measured for 24 hrs by MTT assay; format: toxicity, cell-based
Method in brief: (§4)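 MTT viability after 24 h exposure to increasing concentrations (DMSO solution) gave CC50. BMDM (4 × 10^5/well) were differentiated for 7 days from female BALB/c marrow in RPMI with 20% FBS and 30% L929 supernatant. L929 fibroblasts (5 × 10^4/well) were in supplemented RPMI. Both were held at 37 °C, 5% CO2. Read at 600/650 nm after 3 h MTT and SDS stop.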

[19] = test system: Leishmania amazonensis; assay: Induction of membrane morphological changes in Leishmania amazonensis IFLA/BR/67/PH8 promastigote assessed as rounding of cell body at 2.4 to 9.6 uM incubated for 24 hrs by optical microscopic analysis; format: functional, organism-based; details: dose 2.4-9.6 µM
[20] = test system: Leishmania amazonensis; assay: Antileishmanial activity against Leishmania amazonensis IFLA/BR/67/PH8 amastigotes infected in female BALB/c mouse assessed as reduction in parasite burden at 5 to 10 mg/kg, ip administered for 15 days; format: functional, organism-based; details: dose 5-10 mg/kg, time 15.0 day
Method in brief: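 Female BALB/c mice (35 days old) were infected at the tail base with ~1 × 10^6 stationary-phase L. amazonensis promastigotes. Treatment was 5 or 10 mg/kg/day ip in 150 μL DMSO/0.9% NaCl (1:9), daily for 15 days from week 7 to week 9; vehicle controls, 5 per group. Lesion parasite load was measured by limiting dilution in M199 with wells read after 7 days.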

[21] = test system: Leishmania braziliensis; assay: Antileishmanial activity against Leishmania braziliensis MHOM/BR/91/H3227 promastigote assessed as parasite killing incubated for 24 hrs; format: functional, organism-based; details: MHOM/BR/91/H3227, 24 h; method in brief: as §3
[22] = Cytotoxicity against mouse BMDM cells assessed as cell viability at 1.6 uM incubated for 24 hrs by MTT assay; format: toxicity, cell-based
[23] = test system: Leishmania braziliensis; assay: Induction of membrane morphological changes in Leishmania braziliensis MHOM/BR/91/H3227 assessed as appearance of sperm-like structure at 1.2 to 9.6 uM incubated for 24 hrs by optical microscopic analysis; format: functional, organism-based; details: dose 1.2-9.6 µM
[24] = test system: Trypanosoma cruzi; assay: Antitrypanosomal activity against Trypanosoma cruzi Y epimastigote assessed as parasite killing incubated for 24 hrs; format: functional, organism-based; method in brief: as §3
[25] = test system: HaCaT; assay: Antiproliferative activity against human HaCaT cells assessed as inhibition of cell proliferation incubated for 72 hrs by MTT assay; format: functional, cell-based
[26] = test system: Leishmania amazonensis; assay: Induction of membrane morphological changes in Leishmania amazonensis IFLA/BR/67/PH8 promastigote assessed as cell debris formation 2.4 to 9.6 uM incubated for 24 hrs by optical microscopic analysis; format: functional, organism-based; details: dose 2.4-9.6 µM
[27] = test system: PC-3; assay: Inhibition of cell migration in human PC-3 cells; format: functional, cell-based
[28] = test system: MDA-MB-231; assay: Inhibition of cell migration in human MDA-MB-231 cells; format: functional, cell-based
[29] = test system: Leishmania amazonensis; assay: Induction of membrane morphological changes in Leishmania amazonensis IFLA/BR/67/PH8 promastigote assessed as aberrant nuclei 2.4 to 9.6 uM incubated for 24 hrs by optical microscopic analysis; format: functional, organism-based; details: dose 2.4-9.6 µM
[30] = test system: Leishmania braziliensis; assay: Induction of membrane morphological changes in Leishmania braziliensis MHOM/BR/91/H3227 assessed as appearance of slender cell bodies at 1.2 to 9.6 uM incubated for 24 hrs by optical microscopic analysis; format: functional, organism-based; details: dose 1.2-9.6 µM
[31] = test system: Leishmania amazonensis; assay: Antileishmanial activity against Leishmania amazonensis IFLA/BR/67/PH8 intracellular amastigote assessed as parasite killing incubated for 24 hrs; format: functional, organism-based; details: IFLA/BR/67/PH8, 24 h
[32] = Cytotoxicity against mouse BMDM cells assessed as cell viability incubated for 24 hrs by MTT assay; format: toxicity, cell-based; method in brief: as §4
[33] = test system: Leishmania amazonensis; assay: Antileishmanial activity against Leishmania amazonensis assessed as reduction in parasite proliferation incubated for 72 hrs; format: functional, organism-based
[34] = test system: Leishmania amazonensis; assay: Antileishmanial activity against Leishmania amazonensis assessed as reduction in parasite proliferation at 50 microg/ml incubated for 72 hrs; format: functional; parameters: scale not given: the % may be the effect or the level left; details: dose 50 µg/ml

In the case of CC(C)[C@H]1OC(=O)[C@H](Cc2ccccc2)N(C)C(=O)[C@@H](C(C)C)OC(=O)[C@H](Cc2ccccc2)N(C)C(=O)[C@@H](C(C)C)OC(=O)[C@H](Cc2ccccc2)N(C)C1=O, the Activity [1] is reported as “Active”, the Activity [2] is reported as 89% and the selectivity ratio [3] is reported as 13.4. The selectivity ratio [4] was 22.3, the Activity [5] was “Active” and the Activity [6] was “inactive”. For the same molecule, the selectivity ratio [7] was 14.8, the Activity [8] was “Active” and the EC50 [9] was 1200 nM. For the same molecule, the Activity [10] was “Active”, the Activity [11] was 95% and the Activity [12] was “Active”. The selectivity ratio [13] was 19.8, the Activity [14] was “Active” and the Activity [15] was “Active”. The selectivity ratio [16] was 29.7, the EC50 [17] was 600 nM and the CC50 at 24 h [18] was 45.5 µM. For the same molecule, the Activity [19] was “Active”, the Activity [20] was “Active” and the EC50 [21] was 900 nM. For the same molecule, the Activity [22] was “Non-toxic”, the Activity [23] was “Active” and the EC50 [24] was 3400 nM. For the same molecule, the IC50 [25] was 3.9 µM, the Activity [26] was “Active” and the inhibition [27] was “Active”. The inhibition [28] was “Active”, the Activity [29] was “Active” and the Activity [30] was “Active”. The EC50 [31] was 800 nM and the CC50 at 24 h [32] was 17.8 µM.
With O=c1cc(CO)occ1O [KOJIC ACID] the EC50 [33] was 27.8 µg/mL (≈ 196 µM) and the Activity [34] was 79%.
C[C@@H]1[C@H](O)[C@@H](C)/C=C/C=C/C=C/C=C/C=C/C=C/C=C/[C@H](O[C@@H]2O[C@H](C)[C@@H](O)[C@H](N)[C@@H]2O)C[C@@H]2O[C@](O)(C[C@@H](O)C[C@@H](O)[C@H](O)CC[C@@H](O)C[C@@H](O)CC(=O)O[C@H]1C)C[C@H](O)[C@H]2C(=O)O [AMPHOTERICIN B] gave an EC50 [9] of 200 nM, an EC50 [17] of 200 nM and an EC50 [21] of 200 nM. The EC50 [24] was 2230 nM and the EC50 [31] was 200 nM.
